Bioassay records as filed in PubChem.
M5 PAM: human M5 muscarinic receptor positive allosteric modulators, primary screen, CHO-K1 cells, Fluo-8 calcium fluorescence. AID 624038, 2012. Muscarinic acetylcholine receptor M5 (Homo sapiens), P08912. activation, % at 3 µM. actives 0.3% (n = 360,000). CHO-K1 hM5, ACh EC20 PAM; 0% = ACh EC20, 100% = ACh EC100;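 active means activation above the run cutoff, the mean activation of all test compounds plus 3 SD, cut at about 18% in these data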
Target sequence (P08912 whole entry, looked up): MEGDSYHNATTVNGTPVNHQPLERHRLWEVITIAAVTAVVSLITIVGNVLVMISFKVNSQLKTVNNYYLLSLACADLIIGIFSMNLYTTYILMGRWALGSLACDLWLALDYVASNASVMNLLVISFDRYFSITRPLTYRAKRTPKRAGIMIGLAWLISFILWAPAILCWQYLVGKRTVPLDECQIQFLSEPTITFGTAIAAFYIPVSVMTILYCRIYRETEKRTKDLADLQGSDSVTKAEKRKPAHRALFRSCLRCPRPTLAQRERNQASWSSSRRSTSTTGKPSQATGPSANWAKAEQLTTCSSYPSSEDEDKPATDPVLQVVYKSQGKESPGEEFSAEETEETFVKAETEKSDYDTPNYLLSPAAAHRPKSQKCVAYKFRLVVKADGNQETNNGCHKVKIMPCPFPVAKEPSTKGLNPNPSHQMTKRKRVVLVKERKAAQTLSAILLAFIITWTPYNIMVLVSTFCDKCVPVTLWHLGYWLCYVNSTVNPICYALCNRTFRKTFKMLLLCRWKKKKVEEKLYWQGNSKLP
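System – CHO-K1 hM5 cells · Compound – 3 µM, single dose · Incubation – compound preincubation 140 s before EC20 acetylcholine addition · Technique – Fluo-8 calcium fluorescence · Measure – Max/basal fluorescence ratio as % of EC20–EC100 ACh window · Benchmarks – low control EC20 acetylcholine (0%), high control EC100 acetylcholine (100%) · Replication – singlicate, one well per test compound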
M4 PAM: human M4 muscarinic receptor positive allosteric modulators, primary screen, CHO-K1 cells, Fluo-8 calcium fluorescence; actives 0.4% (n = 360,000); Muscarinic acetylcholine receptor M4 (Homo sapiens), P08173; AID 624126, 2012; activation, % at 3 µM; CHO-K1 hM4/Gqi5, ACh EC20; 0% = ACh EC20, 100% = maximal ACh;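 active means activation above its plate's cutoff, the mean activation of sample wells plus 3 SD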
M5 ag: human M5 muscarinic receptor agonists, primary screen, CHO-K1 cells, Fluo-8 calcium fluorescence; CHO-K1 hM5 cells; 0% DMSO wells, 100% maximal acetylcholine response; activation, % at 3 µM; actives 0.19% (n = 360,000); AID 624037, 2012;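 active means activation above the run's mean over test compounds plus 3 SD, cut at about 23% in these data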;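 further: signal is peak over basal fluorescence ratio across the kinetic read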
M4 ag: human M4 muscarinic receptor agonists, primary screen, CHO-K1 cells, Fluo-8 calcium fluorescence; Muscarinic acetylcholine receptor M4 (Homo sapiens), P08173; activation, % at 3 µM; AID 624127, 2012; actives 0.14% (n = 360,000); CHO-K1 hM4/Gqi5; vehicle 0%, full acetylcholine response 100%;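 active means activation above the run mean over all test wells plus 3 SD, cut at about 32% in these data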;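 further: peak over basal fluorescence ratio per well then scaled between controls; 0% = DMSO wells and 100% = acetylcholine at EC100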
CHRM5 antagonist: human M5 muscarinic receptor antagonists, primary screen, CHO cells, Fluo-8 calcium fluorescence. Muscarinic acetylcholine receptor M5 (Homo sapiens), P08912. CHO-hM5 cells, ACh EC80. inhibition, % at 3 µM. actives 0.59% (n = 360,000);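 active means inhibition above a per-plate cutoff, the mean of that plate's test compounds plus 3 SD, cut at about 27% in these data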;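 further: 0% = acetylcholine EC80 with DMSO and 100% = DMSO without agonist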
CHRM4 antagonist: human M4 muscarinic receptor antagonists, primary screen, CHO cells, Fluo-8 calcium fluorescence; Muscarinic acetylcholine receptor M4 (Homo sapiens), P08173; CHO-hM4 cells, ACh EC80; inhibition, % at 3 µM; actives 0.73% (n = 360,000);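 active means inhibition above its plate's cutoff, the mean inhibition of sample wells plus 3 SD, cut at about 27% in these data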;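 further: 0% = acetylcholine EC80 with DMSO and 100% = DMSO without agonist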
The depositor's hits bear a star. An excerpt weighted towards active compounds, which were near 1.9% of everything screened.

SMILES	M5 PAM	M4 PAM	M5 ag	M4 ag	CHRM5 antagonist	CHRM4 antagonist
Cc1ccc(C(=O)NNC(=S)NC(=O)c2ccc(Cl)cc2Cl)cc1	-17.1	-40.7	76.8*	160.4*	8.4	35.8*
COc1ccccc1N1CCN(Cc2cn[nH]c2-c2ccc(F)cc2)CC1	-7.6	17.4	40.0*	24.0	6.7	8.8
Cn1c(=O)c(NCCO)c2c3c(cccc31)C(=O)c1ccccc1-2	-8.2	-8.9	32.4*	39.2*	13.4	13.3
CC12CCC(C(=O)N(CC3CO3)C1=O)C2(C)C (stereo not drawn)	-1.5	1.1	-0.5	0.3	8.4	-1.8
CC(=O)NC(C)(c1ccccc1)c1nc(-c2ccc(N(C)C)cc2)cs1 (stereo not drawn)	1.6	1.5	0.6	1.4	-0.2	-10.6
OCCN(CC#CC(O)(c1ccccc1)c1cccc(F)c1)CCO (stereo not drawn)	4.3	-8.1	-15.8	0.5	-1.0	-14.3
O=C(CC1C(=O)NCCN1Cc1ccccc1C(F)(F)F)NCCn1cccn1 (stereo not drawn)	4.2	3.4	-1.2	1.5	13.1	-4.8
NCCCCNCCCN	-20.8	-0.4	75.2*	2.8	12.5	-0.9
Cc1cccc(N2C(=O)c3ccc(C(=O)Nc4c[nH]c(=O)[nH]c4=O)cc3C2=O)c1	5.7	15.6	-0.8	1.1	-5.3	27.4*
Cn1nc(C(F)(F)F)c(/C=N/OC(=O)c2ccccc2)c1SCc1ccc(Cl)cc1	-10.3	-18.2	-6.9	0.1	5.6	10.4
COc1cccc(NC(=O)COc2cccc3c2CCNC3=O)c1	1.4	3.1	-2.9	3.4	-0.5	-3.7
CCOc1ccc(CC(=O)N2CCN=C2SC)cc1	-1.1	13.4	0.1	2.8	6.2	-3.5
O=S(=O)(Nc1nc(SCc2ccc(Cl)cc2)n[nH]1)c1ccc(F)cc1	22.1*	4.3	9.4	1.8	-23.5	-19.6
COc1cccc(CNC(=O)CN(C)S(=O)(=O)c2cnc[nH]2)c1	19.7*	4.3	0.4	0.9	-10.8	-14.0
CN(C)CC/C=C1/c2ccccc2COc2ccc(CC(=O)O)cc21	-10.6	-3.1	-1.8	0.1	6.9	4.4
Cc1ccc(OCCN2C(=O)C(=O)c3cc(C)ccc32)cc1	5.1	-8.3	23.0	0.2	-2.9	-9.5
Cc1c(C2(O)CCCCC2)[nH]c2cnccc12	2.0	5.7	-11.5	1.8	6.6	-11.9
O=C(CC[C@H]1O[C@@H](n2cnc3c(NC(=O)c4ccccc4)ncnc32)[C@H](O)[C@@H]1O)NCC1CCCO1 (stereo partly drawn)	1.5	19.7*	2.6	1.9	-3.6	-22.1
O=[N+]([O-])c1ccc(Oc2ccc(S(=O)(=O)Nc3ccccc3)cc2)cc1	-21.3	-40.1	18.6	38.7*	42.6*	53.1*
Cc1c(P(=S)(c2ccccc2)c2ccccc2)[n+]2ccccc2n1CCc1ccccc1	-7.4	-14.6	-3.8	0.6	11.7	56.0*
CC(O)(c1cccc(F)c1)c1nc(-c2cncnc2)cs1 (stereo not drawn)	0.2	-2.9	-0.3	0.5	-1.6	5.0
C(=C\c1ccccc1)/CN1CCN(C(c2ccnc3ccccc23)c2nnnn2-c2ccc3c(c2)OCCO3)CC1 (stereo not drawn)	-4.7	-8.8	-7.0	5.9	1.0	-14.6
CCN1CCN(C2=CC3=CC(=C(C#N)C#N)CCC3CC2)CC1 (stereo not drawn)	-36.5	-29.2	222.5*	270.4*	59.4*	58.1*
O=C(CN1CCOCCOCCOCC1)Nc1ccccc1	-4.5	5.4	1.8	2.0	10.8	2.0
CCSc1nnc(NC(=O)C2CCCN(C(=O)c3ccc(Cl)cc3)C2)s1 (stereo not drawn)	-5.0	-1.4	0.2	1.6	4.7	-12.0
SMILES	M5 PAM	M4 PAM	M5 ag	M4 ag	CHRM5 antagonist	CHRM4 antagonist
COc1ccc(CCNC(=O)C(=O)c2c(C)[nH]c3ccccc23)cc1	-17.9	-7.6	-8.6	13.2	70.5*	1.1
O=C(C1=C(O)C(=O)N(CCN2CCOCC2)C1c1cccc(O)c1)c1cc2ccccc2o1 (stereo not drawn)	-0.7	18.9*	-3.0	1.9	3.1	-3.0
CCc1nn(-c2cc(Cl)ccc2OC)c2c1C(=O)CCC2	18.3*	9.7	-4.6	-1.4	-11.1	-2.5
Cc1ccc2c(c1)[C@H]1[C@H](CO2)[C@H](c2ccccc2)[C@]2(C)C(=O)Nc3ccc(Cl)cc3C(=O)N12	-31.9	-7.5	-3.3	1.1	12.9	17.2
O=C1CCCN1CCCNc1nc(NCc2cccs2)nc2ccsc12	-19.0	-15.5	40.7*	96.1*	22.5	52.6*
O=[N+]([O-])c1cnc(Sc2ccncn2)s1	-6.6	-6.7	1.1	17.0	19.5	32.2*
Cc1c(C(=O)NCc2ccc(C(F)(F)F)cc2)sc(=O)n1Cc1cccc(F)c1	-6.1	-5.0	49.7*	54.0*	31.7*	29.5*
COc1ccccc1-c1sc2ccccc2c1-c1ccc(OCCN2CCCCC2)cc1	0.2	-2.3	-0.9	7.8	-4.2	1.1
N#Cc1c(Cc2cccc3ccccc23)nn(CCO)c1N	6.7	24.7*	1.1	0.7	5.6	3.3
CCCC(CCC)C(=O)OC1C[C@H]2CC[C@@H](C1)[N+]2(C)C (stereo partly drawn)	-17.5	-18.2	-1.5	0.1	97.8*	99.1*
CN(CCCC1CCCC1)C(=O)c1cc(COc2ccc(F)cc2F)on1	-9.1	-6.6	-3.7	1.4	6.9	-3.0
Nc1c(-c2ccc(Cl)cc2)cnn1-c1cccc([N+](=O)[O-])c1	-19.1	-9.6	-6.3	2.4	33.2*	10.5
CCN1CCN(c2ccc(NC(=O)c3cc4ccccc4cc3OC)cc2C)CC1	-42.0	-12.8	-9.1	6.6	56.1*	18.9
Cc1cc(C)c2cc(C#N)c(NCCNC(=O)c3ccncc3)nc2c1	3.2	2.8	4.5	2.8	-5.3	-1.1
CC(C)CCNC(=O)NC(=O)COc1ncnc2sccc12	12.6	15.0	6.8	0.1	-16.3	-1.5
COc1ccc(-c2csc3ncn(CC(=O)N4CCOCC4)c(=O)c23)cc1	-6.7	-0.6	-0.2	0.1	4.8	-4.8
